The record followed here is ChEMBL document CHEMBL1141029, “Allosteric inhibitors of Akt1 and Akt2: discovery of [1,2,4]triazolo[3,4-f][1,6]naphthyridines with potent and balanced activity” (Bioorg Med Chem Lett, 2009).

Data set [1] concerns the target T1, Serine/threonine-protein kinase Sgk1 (Homo sapiens, UniProt O00141).
T1 sequence (O00141 whole entry): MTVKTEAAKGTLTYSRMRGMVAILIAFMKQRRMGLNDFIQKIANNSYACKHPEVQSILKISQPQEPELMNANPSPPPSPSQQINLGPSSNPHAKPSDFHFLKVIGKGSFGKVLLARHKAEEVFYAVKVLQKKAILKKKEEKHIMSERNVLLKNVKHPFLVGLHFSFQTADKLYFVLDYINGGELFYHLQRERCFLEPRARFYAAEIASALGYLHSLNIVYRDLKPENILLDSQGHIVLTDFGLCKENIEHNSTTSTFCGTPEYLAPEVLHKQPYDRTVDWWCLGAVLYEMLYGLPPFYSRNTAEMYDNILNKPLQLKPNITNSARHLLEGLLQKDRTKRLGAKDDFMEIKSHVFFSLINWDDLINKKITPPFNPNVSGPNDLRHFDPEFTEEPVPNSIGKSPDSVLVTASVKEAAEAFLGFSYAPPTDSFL
The data set is described as follows: Inhibition of SGK.

Data set [2] concerns the target T2, RAC-beta serine/threonine-protein kinase (Homo sapiens, UniProt P31751). Description: Inhibition of Akt2 by cell based assay.
Data set [3] in a line: Inhibition of PKA.
Data set [4] deals with T3, RAC-alpha serine/threonine-protein kinase (Homo sapiens, UniProt P31749). The data set is described as follows: Inhibition of human cloned Akt1 expressed in Drosophila S2 cells by HTRF assay. The format is cell-based.
T3 sequence (P31749 whole entry): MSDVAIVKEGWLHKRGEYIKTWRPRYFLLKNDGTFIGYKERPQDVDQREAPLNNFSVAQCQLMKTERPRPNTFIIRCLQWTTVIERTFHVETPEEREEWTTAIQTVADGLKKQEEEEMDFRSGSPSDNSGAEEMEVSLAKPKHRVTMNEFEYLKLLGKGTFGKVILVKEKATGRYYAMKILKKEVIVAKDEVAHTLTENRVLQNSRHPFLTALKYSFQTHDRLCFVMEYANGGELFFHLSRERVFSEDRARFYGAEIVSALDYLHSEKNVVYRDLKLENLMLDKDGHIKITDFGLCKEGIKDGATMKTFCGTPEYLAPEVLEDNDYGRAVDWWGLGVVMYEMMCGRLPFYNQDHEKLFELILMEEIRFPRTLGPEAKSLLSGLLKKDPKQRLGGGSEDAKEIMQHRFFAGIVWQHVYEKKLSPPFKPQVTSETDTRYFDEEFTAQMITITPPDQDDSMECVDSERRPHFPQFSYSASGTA
The nature of data set [5]: Inhibition of PKC.
Data set [6] has as its target T2, RAC-beta serine/threonine-protein kinase. The data set is described as follows: Inhibition of human cloned Akt2 expressed in Drosophila S2 cells by HTRF assay. In kind it is cell-based. (Time-resolved FRET reads energy transfer from a long-lived donor to a nearby acceptor.)
The target in data set [7] is T3, RAC-alpha serine/threonine-protein kinase. Description: Inhibition of Akt1 by cell based assay.
Data set [8] deals with Mus musculus. Description: Inhibition of Akt1 phosphorylation in lung of nude mouse xenografted with C33a cells at 18 mg/mL administered through mini-pump after 20 hrs by IP kinase assay. In kind it is functional. The procedure, abridged: (§1)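 Nude mice bearing C33a cervical carcinoma tumours, 3 per concentration. Hydrochloride salt in 25% hydroxypropyl-b-cyclodextrin given by mini-pump at 8 µL/hr for 20 hrs, pump solution 70 or 18 mg/mL. Blood drawn for PK at 3, 6, 8, 11 and 20 h, so steady-state blood level is known. Euthanized at 20 h. Akt1 and Akt2 phosphorylation activity measured in lung as % inhibition.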

The nature of data set [9]: Drug level in blood of nude mouse xenografted with […] at 18 mg/mL after 20 hrs. The format is ADME, tissue-based. The note with it: whole blood, read-out: Drug uptake. A digest of the protocol:
as §1

The subject of data set [10] is Mus musculus. The data set is described as follows: Inhibition of Akt2 phosphorylation in lung of nude mouse xenografted with C33a cells at 18 mg/mL administered through mini-pump after 20 hrs by IP kinase assay. In kind it is functional. The procedure, abridged: as §1
The subject of data set [11] is Mus musculus. The data set is described as follows: Inhibition of Akt2 phosphorylation in lung of nude mouse xenografted with C33a cells at 70 mg/mL administered through mini-pump after 20 hrs by IP kinase assay. The format is functional. The procedure, abridged: as §1
The target in data set [12] is Voltage-gated inwardly rectifying potassium channel KCNH2 (Homo sapiens, UniProt Q12809). The data set is described as follows: Inhibition of human ERG expressed in HEK cells by competitive radioligand binding assay. In kind it is cell-based, HEK293.
Chain of Voltage-gated inwardly rectifying potassium channel KCNH2 (Q12809 whole entry): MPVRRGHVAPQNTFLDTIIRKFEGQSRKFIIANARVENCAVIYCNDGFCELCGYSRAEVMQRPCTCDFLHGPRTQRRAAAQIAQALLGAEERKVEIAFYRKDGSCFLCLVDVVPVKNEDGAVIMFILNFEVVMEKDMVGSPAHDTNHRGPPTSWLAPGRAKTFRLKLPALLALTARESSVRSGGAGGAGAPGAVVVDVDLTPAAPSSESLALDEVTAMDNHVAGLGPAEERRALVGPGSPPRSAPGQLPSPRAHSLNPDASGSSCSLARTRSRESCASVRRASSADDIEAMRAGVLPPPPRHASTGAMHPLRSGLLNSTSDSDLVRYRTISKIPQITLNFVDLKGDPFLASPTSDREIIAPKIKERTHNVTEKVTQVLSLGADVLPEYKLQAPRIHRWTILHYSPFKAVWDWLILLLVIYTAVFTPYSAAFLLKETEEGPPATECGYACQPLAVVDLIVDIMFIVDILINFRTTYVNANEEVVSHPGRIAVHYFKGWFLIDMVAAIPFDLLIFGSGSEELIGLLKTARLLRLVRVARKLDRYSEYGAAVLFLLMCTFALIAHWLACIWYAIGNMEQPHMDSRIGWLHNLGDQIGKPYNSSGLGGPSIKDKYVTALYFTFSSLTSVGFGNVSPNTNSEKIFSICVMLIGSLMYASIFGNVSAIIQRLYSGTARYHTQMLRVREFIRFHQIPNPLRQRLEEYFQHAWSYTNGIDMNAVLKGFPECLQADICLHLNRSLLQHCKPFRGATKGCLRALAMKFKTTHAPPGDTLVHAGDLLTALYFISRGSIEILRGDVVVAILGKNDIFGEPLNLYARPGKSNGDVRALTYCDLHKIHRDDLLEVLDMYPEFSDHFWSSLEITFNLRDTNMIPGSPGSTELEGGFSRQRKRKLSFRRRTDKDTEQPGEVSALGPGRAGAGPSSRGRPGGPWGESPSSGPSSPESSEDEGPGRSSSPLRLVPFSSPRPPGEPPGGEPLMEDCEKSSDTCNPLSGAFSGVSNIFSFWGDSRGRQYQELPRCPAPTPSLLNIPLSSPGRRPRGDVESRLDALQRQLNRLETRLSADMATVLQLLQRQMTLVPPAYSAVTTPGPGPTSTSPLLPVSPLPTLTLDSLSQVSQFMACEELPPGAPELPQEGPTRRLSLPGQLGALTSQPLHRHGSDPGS
Data set [13] can be described thus: Drug level in blood of nude mouse xenografted with […] at 70 mg/mL after 20 hrs. In kind it is ADME, tissue-based. The note with it: whole blood, read-out: Drug uptake. A digest of the protocol: as §1
Data set [14] has as its system Mus musculus. Description: Inhibition of Akt2 phosphorylation in lung of nude mouse xenografted with C33a cells at 10 mg/mL administered through mini-pump after 20 hrs by IP kinase assay. In kind it is functional.
Data set [15] deals with Mus musculus. The data set is described as follows: Inhibition of Akt1 phosphorylation in lung of nude mouse xenografted with C33a cells at 70 mg/mL administered through mini-pump after 20 hrs by IP kinase assay. In kind it is functional. The note with it: in the assay text read “10 mg/mL” for “70 mg/mL”.
Data set [16] in a line: Drug level in blood of nude mouse xenografted with […] at 10 mg/mL after 20 hrs. In kind it is ADME, tissue-based. The note with it: whole blood, read-out: Drug uptake.

The pIC50 is −log10 of the IC50, conventionally taken in molar units. High values mean a low IC50, low ones a high IC50.

pIC50: −log10 of the molar value.

T2 sequence (P31751 whole entry): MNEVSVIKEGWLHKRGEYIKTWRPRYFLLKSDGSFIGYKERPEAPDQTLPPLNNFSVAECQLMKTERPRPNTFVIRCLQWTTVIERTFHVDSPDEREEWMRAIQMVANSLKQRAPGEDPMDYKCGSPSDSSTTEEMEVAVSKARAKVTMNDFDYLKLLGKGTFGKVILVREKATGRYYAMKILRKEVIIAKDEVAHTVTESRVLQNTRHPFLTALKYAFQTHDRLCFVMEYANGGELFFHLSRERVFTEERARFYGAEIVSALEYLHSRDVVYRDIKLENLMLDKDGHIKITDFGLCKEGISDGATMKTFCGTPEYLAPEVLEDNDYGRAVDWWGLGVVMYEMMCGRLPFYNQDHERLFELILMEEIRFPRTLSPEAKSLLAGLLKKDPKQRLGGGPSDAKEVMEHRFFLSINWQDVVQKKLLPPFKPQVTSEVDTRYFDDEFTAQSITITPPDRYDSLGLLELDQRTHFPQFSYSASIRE

For `OCCNCc1nnc2c3cc(-c4ccccc4)c(-c4ccc(CN5CCC(c6n[nH]c(-c7ccccn7)n6)CC5)cc4)nc3ccn12`, the pIC50 in data set [1] is less than 4.30; in data set [2] it was 6.60; in [3], less than 4.30; in [4], 7.77; in [5], less than 4.30; in data set [6], 7.11. This compound also gave a pIC50 in data set [7] of 7.38.
`Cc1nnc2c3cc(-c4ccccc4)c(-c4ccc(CN5CCC(c6n[nH]c(-c7ccccn7)n6)CC5)cc4)nc3ccn12`: the pIC50 in data set [1] is less than 4.30; in data set [2], 6.75; in data set [3], less than 4.30; in data set [4] it was 8.34; in data set [5], less than 4.30; in data set [6] it was 7.84. For the same compound, the pIC50 in [7] is 7.61.
Regarding `CN1CCN(Cc2nnc3c4cc(-c5ccccc5)c(-c5ccc(CN6CCC(c7n[nH]c(-c8ccccn8)n7)CC6)cc5)nc4ccn23)CC1`, the pIC50 in [1] was less than 4.30; in data set [2], 6.42; in data set [3], less than 4.30; in data set [4], 8.00; in data set [5], less than 4.30; in [6], 7.26. In [7], this compound showed a pIC50 of 7.20.
As for `c1ccc(-c2cc3c(ccn4cnnc34)nc2-c2ccc(CN3CCC(c4n[nH]c(-c5ccccn5)n4)CC3)cc2)cc1`, the pIC50 in data set [1] is less than 4.30; in [2], 7.39; in [3] it was less than 4.30; in data set [4], 8.40; in data set [5] it was less than 4.30; in data set [7], 8.30. In addition, the pIC50 in data set [12] was less than 5.00. In addition, the “inhibition (INH)” value in the data set on Mus musculus [8] is 92%; in the data set on Mus musculus [10], 41%; in the data set with Mus musculus [11], 35%. Also, the concentration at 20 h was found to be 1800 nM in data set [9] and 1700 nM in data set [13].
`Nc1nnc2c3cc(-c4ccccc4)c(-c4ccc(CN5CCC(c6n[nH]c(-c7ccccn7)n6)CC5)cc4)nc3ccn12`: the pIC50 in data set [1] is less than 4.30; in [2] it was 7.32; in data set [3], less than 4.30; in data set [4], 8.55; in data set [5], less than 4.30; in data set [6], 8.03. This compound also had a pIC50 in data set [7] of 7.74.
`Sc1nnc2c3cc(-c4ccccc4)c(-c4ccc(CN5CCC(c6n[nH]c(-c7ccccn7)n6)CC5)cc4)nc3ccn12`: the pIC50 in data set [1] was less than 4.30; in [2], 6.97; in data set [3], less than 4.30; in data set [4], 8.00; in data set [5] it was less than 4.30; in data set [6] it was 7.98. Besides, the pIC50 in [7] is 7.77.
Take `Oc1nnc2c3cc(-c4ccccc4)c(-c4ccc(CN5CCC(c6n[nH]c(-c7ccccn7)n6)CC5)cc4)nc3ccn12`: the pIC50 in data set [1] is less than 4.30; in [2], 6.78; in data set [3], less than 4.30; in [4], 8.59; in data set [5], less than 4.30; in [6] it was 8.17. For the same compound, the pIC50 in data set [7] is 7.57; in data set [12] it was 5.27.
With `O=c1[nH]ccc2nc(-c3ccc(CN4CCC(c5n[nH]c(-c6ccccn6)n5)CC4)cc3)c(-c3ccccc3)cc12`, the “inhibition (INH)” value in the data set on Mus musculus [14] is 4%; in the data set on Mus musculus [15] it was 85%. For the same compound, the concentration at 20 h in [16] stood at 3000 nM. The pIC50 in [12] is 5.25.
`Nc1nnc2c3cc(-c4ccccc4)c(-c4ccc(CN5CCC(n6cnc(-c7ccccn7)c6)CC5)cc4)nc3ccn12`: the pIC50 in data set [2] is 7.13; in data set [4], 8.48; in data set [6] it was 8.55; in [7], 7.74.
As to `ClCc1nnc2c3cc(-c4ccccc4)c(-c4ccc(CN5CCC(c6n[nH]c(-c7ccccn7)n6)CC5)cc4)nc3ccn12`, the pIC50 was less than 4.30 in data set [1]; 6.32 in [2]; less than 4.30 in data set [3]; 7.57 in [4]; less than 4.30 in [5]; 7.98 in data set [6]. In addition, the figures for the pIC50 in data set [7] and in data set [12] were 6.95 and 5.70, respectively.
Take `NC(=O)Nc1nnc2c3cc(-c4ccccc4)c(-c4ccc(CN5CCC(c6n[nH]c(-c7ccccn7)n6)CC5)cc4)nc3ccn12`: the pIC50 is less than 4.30 in data set [1]; 5.92 in [2]; less than 4.30 in data set [3]; 8.07 in [4]; less than 4.30 in data set [5]; 7.62 in [6]. Moreover, in data set [7], the pIC50 was 6.58.
